From ChEMBL document CHEMBL1131263, “Substituted tetrahydropyrrolo[2,1-b]oxazol-5(6H)-ones and tetrahydropyrrolo[2,1-b]thiazol-5(6H)-ones as hypoglycemic agents” (1998)

Columns and labels:
Mus musculus [1] = assay: In vivo lowering of blood glucose levels in diabetic obese ob/ob mice by measuring postprandial blood glucose level on day 3 after 4 hours at 300 uM/kg oral dose; format: functional
In short: (§1)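 Adult male C57BL ob/ob mice, fed, grouped (6/group) and matched for blood glucose on day 0; mice under 150 mg/dL excluded. Oral dosing in the morning on days 1-3, vehicle 0.5% CMC with 0.2% Tween-80. Significance versus vehicle.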

Mus musculus [2] = assay: In vivo lowering of blood glucose levels in diabetic obese ob/ob mice by measuring postprandial blood glucose level on day 3 after 8 hours at 300 uM/kg oral dose; format: functional; in short: as §1
Mus musculus [3] = assay: In vivo lowering of blood glucose levels in diabetic obese ob/ob mice, measuring postprandial blood glucose level on day1 after 2 hours at 300 uM/kg oral dose; format: functional; in short: as §1
[4] = lowest concentration at which glucose utilized was greater than or equal to 140% of control value tested in a glucose utilization L6 myocyte in vitro assay; format: functional, Rattus norvegicus
In short: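 Differentiated rat L6 myotubes (day 11 or 13 after plating) exposed 20 h to compound in serum-free DMEM with 15 mM glucose and 1% final DMSO. Tested in quadruplicate at 3, 10, 30, 100, 300 µM. Glucose left in the medium read by glucose oxidase. Value is the lowest concentration giving at least 40% more utilization than control.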

Mus musculus [5] = assay: In vivo lowering of blood glucose levels in diabetic obese ob/ob mice by measuring postprandial blood glucose level on day1 after 4 hours at 300 uM/kg oral dose; format: functional; in short: as §1
Mus musculus [6] = assay: In vivo lowering of blood glucose levels in diabetic obese ob/ob mice, measuring postprandial blood glucose level on day 3 after 2 hours at 300 uM/kg oral dose; format: functional; in short: as §1

Compound | Efficacy (Mus musculus [1]) | Efficacy (Mus musculus [2]) | Efficacy (Mus musculus [3]) | Lowest effective concentration for glucose utilization ≥140% of control [4] | Efficacy (Mus musculus [5]) | Efficacy (Mus musculus [6])
O=C1CC[C@]2(c3cccnc3)O[C@H](COc3ccc(Cl)cc3)CN12 | 22% | 35% | 22% | 300 µM | 20% | 1%
O=C1CC[C@]2(c3ccc(Cl)c(Cl)c3)OC(COc3ccc(Cl)cc3)CN12 (stereo not given in full) | 80% | 78% | 0% | 10 µM | 36% | 70%
O=C1CC[C@]2(c3ccc4ccccc4c3)O[C@@H](COc3ccc(Cl)cc3)CN12 | 7% | 8% | -6% | >300 µM | -11% | 13%
OCc1cc(-c2ccc(Cl)cc2)no1 | 53% | 34% | -3% | 100 µM | -1% | 61%
O=C1CC[C@]2(c3ccc(Oc4ccccc4)cc3)OCCN12 | -1% | -4% | -8% | 300 µM | 11% | -3%
COc1ccc([C@]23CCC(=O)N2C[C@@H](COc2ccc(Cl)cc2)O3)cc1 | -27% | 12% | -12% | 30 µM | 3% | -5%
O=C1CC[C@]2(c3ccc(Cl)cc3)SCCN12 | 64% | 68% | 16% | 300 µM | 2% | 57%
O=C1CC[C@]2(c3ccc(F)cc3)O[C@H](COc3ccc(Cl)cc3)CN12 | 60% | 38% | -2% | 30 µM | 19% | 67%
CC(C)(O)c1cc(-c2ccc(Oc3ccccc3)cc2)no1 | 60% | 55% | 6% | 30 µM | -2% | 61%
O=C1CC[C@]2(c3ccc(Cl)cc3)OCCN12 | 28% | 11% | 21% | >1000 µM | 7% | 23%
O=C1CC[C@]2(c3ccc(Cl)cc3)S[C@@H](COc3ccc(Cl)cc3)CN12 | 48% | 35% | 9% | 10 µM | 3% | 44%
O=C1CC[C@]2(c3ccccc3)O[C@H](COc3ccc(Cl)cc3)CN12 | -16% | -28% | 3% | 100 µM | 45% | 18%
CS(=O)(=O)N1C[C@H](COc2ccc(Cl)cc2)O[C@@H]1c1ccc(Cl)cc1 | 59% | 29% | -12% | 100 µM | -4% | 35%
COc1ccc(OC[C@@H]2CN3C(=O)CC[C@]3(c3ccc(Cl)cc3)O2)cc1 | -8% | -28% | -17% | 100 µM | -20% | -19%
O=C1CC[C@]2(c3ccc(-c4ccccc4)cc3)O[C@H](COc3ccc(Cl)cc3)CN12 | 35% | 7% | 16% | 10 µM | 17% | 20%
